The test system of data set [1] is Lymphocyte. Nature of the data set: Induction of mitochondria membrane potential depolarization in FRDA patient-derived lymphocyte at 2.5 uM incubated for 16 hrs by JC-1 probe based flow cytometry analysis. The data set is classed as functional. The following applies: Homo sapiens. The method in brief: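 Mitochondrial inner membrane potential in FRDA lymphocytes measured by flow cytometry with the ratiometric probe JC-1. Percent of cells with intact Δψm taken from a two-dimensional color density dot plot. Duplicates run in two independent runs.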
(In general: In flow cytometry, cells or beads pass a laser one at a time.)

Data set [2] has as its system Lymphocyte. The data set can be described thus: Induction of ATP production in FRDA patient-derived lymphocyte at 0.1 uM incubated for 24 hrs by luciferase-linked ATPase enzymatic assay. In kind it is functional, tissue-based. The conditions noted are these: Homo sapiens. The method in brief: (§1)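 Total cellular ATP in cultured FRDA lymphocytes after 24 h with compound in glucose-free medium with 25 mM galactose, to force OXPHOS dependence. Tested range 100 nM–2.5 μM. Expressed as percent of total ATP relative to untreated control.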

The test system of data set [3] is Lymphocyte. The data set can be described thus: Induction of ATP production in FRDA patient-derived lymphocyte incubated for 24 hrs by luciferase-linked ATPase enzymatic assay. In kind it is functional, tissue-based. The conditions noted are these: Homo sapiens, dose microM 0.25-2.5, time 24.0 hrs. The method in brief: as §1
In the next data set the test system is HepG2. Nature of the data set: Inhibition of ferroptosis in human HepG2 cells assessed as increase in pAMPK/AMPK ratio at 1 uM incubated for 24 hrs by Western blot analysis. In kind it is functional, cell-based. The method in brief: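 HepG2 cells treated with or without compound. AMPK, p-AMPK and β-actin (loading control) detected by Western blot and quantified as p-AMPK/AMPK ratio. Triplicate experiments, mean ± SEM.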
On the technique in general: A western blot detects proteins with antibodies after separation by electrophoresis.

The subject of data set [4] is Lymphocyte. The data set can be described thus: Cytotoxicity against FRDA patient-derived lymphocyte at 2.5 uM incubated for 24 to 48 hrs by flow cytometry analysis. In kind it is cell-based. The conditions noted are these: human, time 24-48 hrs. A digest of the protocol: (§2)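 FRDA lymphocytes kept 24 h in glucose-free medium with galactose to force reliance on mitochondrial ATP. Viability by flow cytometry with dual staining, calcein-AM for live and ethidium homodimer-1 for dead cells. Percent live cells taken from a two-dimensional color density dot plot. Duplicates run in two independent experiments.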

Data set [5] is described as follows: Inhibition of erastin-induced cell death in FRDA patient-derived fibroblast assessed as depletion of cellular ATP incubated for 12 hrs followed by erastin stimulation and measured after by luciferase-linked ATPase enzymatic assay. The following applies: Homo sapiens. The data set is classed as functional, tissue-based. A digest of the protocol: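 Primary FRDA patient fibroblasts treated with compound, then challenged with erastin (cystine-glutamate exchange inhibitor, GSH depletion). Cell death read as depletion of cellular ATP by a luciferase-linked kit assay.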

The test system of data set [6] is Lymphocyte. Nature of the data set: Anti-ferroptotic activity in FRDA patient-derived Lymphocyte assessed as reduction in RSL3-induced lipid peroxidation incubated for overnight followed by RSL3 stimulation and measured after 90 mins by FACS analysis. The data set is classed as functional, cell-based. The conditions noted are these: Homo sapiens, 1.5 h. A digest of the protocol: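 FRDA patient lymphocytes pretreated with a range of concentrations, then challenged with RSL3 (GPX4 inhibitor) at 2 μM; lipid peroxidation read with the C11-BODIPY581/591 fluorescent probe. EC50 taken from dose–response curves by nonlinear regression fit.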

For data set [7], the system named is Lymphocyte. Nature of the data set: Induction of ATP production in FRDA patient-derived lymphocyte at 0.1 to 2.5 uM incubated for 24 hrs by luciferase-linked ATPase enzymatic assay. The conditions noted are these: Homo sapiens, dose microM 0.1-2.5, time 24.0 hrs. The data set is classed as functional, tissue-based. The method in brief: as §1
Data set [8] deals with Lymphocyte. Nature of the data set: Cytotoxicity against FRDA patient-derived lymphocyte at 0.25 to 2.5 uM incubated for 24 to 48 hrs by flow cytometry analysis. The conditions noted are these: human, dose 0.25-2.5 µM, time 24-48 hrs. The data set is classed as cell-based. A digest of the protocol: as §2
In data set [9] the test system is Lymphocyte. Nature of the data set: Induction of ATP production in FRDA patient-derived lymphocyte at 2.5 uM incubated for 24 hrs by luciferase-linked ATPase enzymatic assay. The data set is classed as functional, tissue-based. The following applies: Homo sapiens. A digest of the protocol: as §1
Data set [10] deals with Lymphocyte. Nature of the data set: Induction of ATP production in FRDA patient-derived lymphocyte at 0.1 and 0.25 uM incubated for 24 hrs by luciferase-linked ATPase enzymatic assay. The following applies: Homo sapiens, dose microM 0.1-0.25, time 24.0 hrs. In kind it is functional, tissue-based. A digest of the protocol:
as §1

Data set [11] concerns Lymphocyte. The data set can be described thus: Induction of ATP production in FRDA patient-derived lymphocyte at 0.1 to 0.5 uM incubated for 24 hrs by luciferase-linked ATPase enzymatic assay. In kind it is functional, tissue-based. The conditions noted are these: Homo sapiens, dose microM 0.1-0.5, time 24.0 hrs. A digest of the protocol:
as §1

For orientation: EC50 means the concentration needed to bring the measured effect to its halfway point.

Activity calls are given as the source filed them. No cut-off for these calls is given here.

For the compound `CN(C)c1ccc2nc3ccc(=[N+](C)C)cc-3sc2c1`, the outcome with Lymphocyte [1] and in the data set on Lymphocyte [2] was Active. Moreover, in the data set on Lymphocyte [3], the result was inactive. In addition, in the data set on HepG2, the “pAMPK/AMPK ratio increase (active/not active)” value was “inactive”.

Take `CCCCCCCCCCc1cc2nc3ccc(N(C)C)cc3sc-2cc1=[N+](C)C.[I-]`: the Activity result with Lymphocyte [4] is recorded as “Toxic”. The figures for the EC50 (in data set [5]; in the data set with Lymphocyte [6]) were 29 nM and 38 nM, respectively. Moreover, the outcome in the data set on Lymphocyte [1] was Active. Besides, the “pAMPK/AMPK ratio increase (active/not active)” value in the data set with HepG2 was “Active”. In addition, the outcome in the data set with Lymphocyte [7] was inactive.

In the case of `CCCCCCCCc1cc2nc3ccc(N(C)C)cc3sc-2cc1=[N+](C)C.[I-]`, in the data set with Lymphocyte [4], the Activity entry is “Toxic”. The figures for the EC50 (in data set [5]; in the data set on Lymphocyte [6]) were 39 nM and 76 nM, respectively. The outcome in the data set with Lymphocyte [1] was Active. The result with Lymphocyte [7] was inactive.

Turning to `Cc1c(C)c2c(c(C)c1O)CC[C@@](C)(CCC[C@H](C)CCC[C@H](C)CCCC(C)C)O2` [ALPHA-TOCOPHEROL], the EC50 (in data set [5]; in the data set on Lymphocyte [6]) was > 500 nM each time.

As to `CCCCCCCCCc1cc2nc3ccc(N(C)C)cc3sc-2cc1=[N+](C)C.[I-]`, the Activity result in the data set on Lymphocyte [4] is recorded as “Toxic”. The EC50 stood at 37 nM in data set [5] and 53 nM with Lymphocyte [6]. In the data set on Lymphocyte [1], the result was Active. Besides, the outcome with Lymphocyte [7] was inactive.

As for `CN(C)c1ccc2nc3ccc(=O)cc-3sc2c1`, the EC50 in [5] worked out at 27 nM; in the data set on Lymphocyte [6] it was 26 nM. Also, in the data set on Lymphocyte [1], the outcome was Active. Further, the “pAMPK/AMPK ratio increase (active/not active)” value in the data set on HepG2 is “Active”.

As for `CCCCCCCCCCCCCCCCc1cc2nc3ccc(N(C)C)cc3sc-2cc1=[N+](C)C.[I-]`, the Activity result in the data set with Lymphocyte [8] was “Non-Toxic”. Moreover, the outcome in the data set with Lymphocyte [9] was inactive. In addition, the EC50 in [5] was 55 nM; with Lymphocyte [6] it was 70 nM. In the data set on Lymphocyte [10], the outcome was Active.

On to `CCCCCCCCCCCCc1cc2nc3ccc(N(C)C)cc3sc-2cc1=O`, for which the Activity entry with Lymphocyte [8] is on record as “Non-Toxic”. Besides, the outcome in the data set with Lymphocyte [9] was inactive. For the same compound, the outcome with Lymphocyte [11] and in the data set on Lymphocyte [1] was Active. For the same compound, the values for the EC50 (in data set [5]; in the data set on Lymphocyte [6]) were 15 nM and 16 nM, respectively.

As for `CCOC(=O)c1ccc(NC2CCCCC2)c(N)c1`, the results for the EC50 (in [5]; with Lymphocyte [6]) were 33 nM and 48 nM, respectively.

Consider `CN(C)c1ccc2nc3ccc(N(C)C)cc3[s+]c2c1.[Cl-]` [METHYLENE BLUE ANHYDROUS], for which the Activity entry in the data set with Lymphocyte [4] is “Toxic”. Also, the EC50 in [5] amounted to 43 nM; in the data set on Lymphocyte [6] it was 88 nM.

On to `CCCCCCCCCCCCCCCCc1cc2nc3ccc(N(C)C)cc3sc-2cc1=O`, for which the Activity result in the data set with Lymphocyte [8] is reported as “Non-Toxic”. Moreover, the outcome in the data set on Lymphocyte [9] was inactive. Further, in the data set with Lymphocyte [11], the outcome was Active. Besides, the EC50 was 22 nM in data set [5] and 25 nM in the data set with Lymphocyte [6].

With `CCCCCCCCCCc1cc2nc3ccc(N(C)C)cc3sc-2cc1=O`, the Activity result in the data set with Lymphocyte [4] is listed as “Toxic”. Also, the values for the EC50 (in data set [5]; in the data set with Lymphocyte [6]) were 10 nM and 9 nM, respectively. Also, the result with Lymphocyte [1] and in the data set on Lymphocyte [2] was Active. Also, the “pAMPK/AMPK ratio increase (active/not active)” value with HepG2 is “Active”.

Turning to `CCCCCCCCCc1cc2nc3ccc(N(C)C)cc3sc-2cc1=O`, the Activity entry with Lymphocyte [4] is “Toxic”. The EC50 in data set [5] is 11 nM; in the data set on Lymphocyte [6] it was 12 nM. For the same compound, the outcome in the data set on Lymphocyte [1] and in the data set on Lymphocyte [2] was Active.

For the compound `Clc1cccc(CNC2=Nc3ccccc3NC23CCNCC3)c1`, the EC50 (in data set [5]; in the data set on Lymphocyte [6]) was 22 nM throughout.

On to `CCCCCCCCCCCCc1cc2nc3ccc(N(C)C)cc3sc-2cc1=[N+](C)C.[I-]`, for which the Activity result with Lymphocyte [4] was “Toxic”. For the same compound, the EC50 in data set [5] came to 35 nM; with Lymphocyte [6] it was 54 nM. In addition, the outcome with Lymphocyte [1] was Active.

On to `CC(=O)N1c2ccc(N(C)C)cc2Sc2cc(N(C)C)ccc21`, for which, in the data set with Lymphocyte [6], the EC50 was > 2500 nM.

With `CCCCCCCCc1cc2nc3ccc(N(C)C)cc3sc-2cc1=O`, the Activity result with Lymphocyte [4] is “Toxic”. Besides, the EC50 in data set [5] turned out to be 15 nM; in the data set with Lymphocyte [6], 14 nM. The outcome in the data set with Lymphocyte [1] and in the data set on Lymphocyte [2] was Active.

These data come from ChEMBL document CHEMBL4725467, “Antiferroptotic Activity of Phenothiazine Analogues: A Novel Therapeutic Strategy for Oxidative Stress Related Disease” (ACS Med Chem Lett, 2020).
